Measured values: ChEMBL document CHEMBL1121394, “Oxytocin and lysine-vasopressin with N5,N5-dialkylglutamine in the 4 position: effect of introducing sterically hindered groups into the hydrophilic cluster of neurohypophyseal hormones” (1980)

Experiments:
[1] = species: Gallus gallus; assay: Compound was tested in vitro for avain vasopressor activity; format: functional; conditions: in the assay text read “vasodepressor” for “vasopressor”
Summary of the method: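 Vasodepressor assay in conscious White Leghorn roosters (Coon method, modified). Where activity was measurable, Schild four-point design with at least ten determinations on three animals.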

[2] = species: Rattus norvegicus; assay: Compound was tested in vitro for uterotonic activity in rat; format: functional
Summary of the method: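 Isolated uterine horns from virgin rats in natural estrus (Holton method as modified by Munsick), Mg2+-free van Dyke-Hastings solution as bath. Where activity was measurable, Schild four-point design with at least ten determinations on three animals.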

[3] = species: Rattus norvegicus; assay: Compound was tested for percent maximum uterotonic response; format: functional
Summary of the method: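 Isolated uterine horns from virgin rats in natural estrus, bathed in Mg2+-free van Dyke-Hastings solution. Dose-response by individual injection, doses raised geometrically in 0.5 log10 steps until a maximal response was reached.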

[4] = species: Rattus norvegicus; assay: Compound was tested in vitro for antidiuretic activity in rat; format: functional, Urine; conditions: in the assay text read “in vivo” for “in vitro”
Summary of the method: (§1)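 Anesthetized male Sprague-Dawley rats. Where activity was measurable, Schild four-point design with at least ten determinations on three animals.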

[5] = species: Rattus norvegicus; assay: Compound was tested in vitro for pressor activity on rat; format: functional; conditions: in the assay text read “in vivo” for “in vitro”; summary of the method: as §1

CC[C@H](C)[C@@H]1NC(=O)[C@H](Cc2ccc(O)cc2)NC(=O)[C@@H](N)CSSC[C@@H](C(=O)N2CCC[C@H]2C(=O)N[C@@H](CC(C)C)C(=O)NCC(N)=O)NC(=O)[C@H](CC(N)=O)NC(=O)[C@H](CCC(N)=O)NC1=O [OXYTOCIN]
Activity [1]: 507 mg | Activity [2]: 546 mg | Max uterotonic response [3]: 100% | Activity [4]: 3.1 mg | Activity [5]: 2.7 mg
